ChEMBL document CHEMBL4028911, “Discovery of a Small-Molecule Bromodomain-Containing Protein 4 (BRD4) Inhibitor That Induces AMP-Activated Protein Kinase-Modulated Autophagy-Associated Cell Death in Breast Cancer” (J Med Chem, 2017)
The source made the active and inactive calls.

Tests used:
[1] = biological target: T1, Bromodomain-containing protein 4 (Homo sapiens, UniProt O60885); assay: Inhibition of BRD4 in human MDA-MB-231 cells assessed as induction of AMPKalpha phosphorylation at thr172 at 3 uM in presence of ATG5 siRNA by Western blot analysis; assay type: cell-based
Procedure, shortened: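 Cells given 50 nM ATG5 or negative-control siRNA (Lipofectamine RNAiMAX) and used 48 h later, then exposed to 1.5 μM (MCF-7) or 3 μM (MDA-MB-231). p-AMPKα analysed by western blot with β-actin loading control.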

[2] = test system: MCF7; assay: Induction of autophagy in human MCF7 cells assessed as downregulation of p62/SQSTM1 expression at 1.5 uM measured up to 36 hrs by Western blot analysis; assay type: functional, cell-based
Procedure, shortened: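 MCF-7 (1.5 µM) or MDA-MB-231 (3 µM) cells treated for indicated times. Adherent and floating cells lysed in RIPA with 1 mM PMSF, 4°C for 1 h. Equal protein run on 10-15% SDS-PAGE, transferred to PVDF, blocked with milk or BSA, probed with primary then HRP secondary antibodies, ECL detection; β-actin as loading control.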

[3] = test system: MDA-MB-231; assay: Induction of autophagy in human MDA-MB-231 cells assessed as cytoplasmic vacuolization at 3 uM by electron microscopy; assay type: functional, cell-based
Procedure, shortened: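 MCF-7 (1.5 µM) or MDA-MB-231 (3 µM) cells treated for indicated times. Cytoplasmic vacuoles examined by transmission electron microscopy.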

[4] = biological target: T1, Bromodomain-containing protein 4; assay: Inhibition of BRD4 in human MDA-MB-231 cells assessed as downregulation of mTOR phosphorylation at ser244 at 3 uM measured up to 36 hrs by Western blot analysis; assay type: cell-based
Procedure, shortened: (§1)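 MCF-7 (1.5 μM) or MDA-MB-231 (3 μM) cells treated for indicated times. Adherent and floating cells lysed in RIPA with 1 mM PMSF. Equal protein run on 10-15% SDS-PAGE, blotted to PVDF, blocked in milk or BSA, HRP/ECL detection. β-actin loading control.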

[5] = biological target: Bromodomain-containing protein 2 (Homo sapiens, UniProt P25440); assay: Inhibition of recombinant human N-terminal GST-tagged BRD2 bromodomain-2 (339 to 459 residues) expressed in Escherichia coli expression system after 120 mins by TR-FRET assay
Procedure, shortened: (§2)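 TR-FRET bromodomain binding. Recombinant BRD domain, BET ligand and test agent in 20 μl assay buffer with 1% DMSO final. Incubated 120 min at room temperature. Blank lacks BET ligand.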

[6] = species: Homo sapiens; assay: Effect on p53 interaction with AMPK in human MDA-MB-231 cells at 3 uM by co-immunoprecipitation assay; assay type: cell-based
Procedure, shortened: (§3)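 Cells left untreated or treated, then lysed in RIPA (40 mM Tris-HCl pH 7.5, 150 mM NaCl, 0.5% NP-40, protease inhibitors, 5% glycerol, 10 mM NaF). Lysates incubated overnight at 4°C with BRD4 or p53 antibodies plus protein A/G beads, washed 3 times, resolved on 10% SDS-PAGE. Blots probed for p53 and AMPKα; inputs checked for BRD4, p53 and AMPKα.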

[7] = biological target: T1, Bromodomain-containing protein 4; assay: Inhibition of BRD4 in human MCF7 cells assessed as induction of AMPKalpha phosphorylation at thr172 at 1.5 uM measured up to 36 hrs by Western blot analysis; assay type: cell-based; procedure, shortened: as §1
[8] = biological target: T1, Bromodomain-containing protein 4; assay: Inhibition of His/thioredoxin-tagged human recombinant BRD4 bromodomain-1 (43 to 166 residues) expressed in Escherichia coli BL21 Star (DE3) pre-incubated for 30 mins followed by biotinylated histone peptide H4 addition measured after 30 mins by AlphaScreen assay
[9] = test system: MCF7; assay: Induction of autophagy in human MCF7 cells assessed as increase in LC3B puncta at 1.5 uM after 24 hrs by DAPI-staining based immunocytochemistry; assay type: functional, cell-based
Procedure, shortened: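 MCF-7 cells treated with 1.5 µM for 24 h and blocked with 1.5% goat serum in PBS. Incubated overnight at 4°C with anti-LC3B (1:200) in PBS/1% BSA, then FITC secondary for 1 h at room temperature. Nuclei counterstained with DAPI; LC3B puncta imaged.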

[10] = biological target: T1, Bromodomain-containing protein 4; assay: Inhibition of BRD4 in human MCF7 cells assessed as downregulation of mTOR phosphorylation at ser244 at 1.5 uM measured up to 36 hrs by Western blot analysis; assay type: cell-based; procedure, shortened: as §1
[11] = test system: Mus musculus; assay: In vivo Antiproliferative activity in BALB/c mouse xenografted with human MCF7 cells assessed as reduction in Ki-67 positive cells at 100 mg/kg, ig administered once a day for 24 days by hematoxylin-staining based immunohistochemistry analysis; assay type: functional, organism-based
Procedure, shortened: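 Xenograft tumors from vehicle and 100 mg/kg groups were formalin-fixed and sectioned. Antigen retrieval by microwaving in EDTA buffer (pH 8.0) or citrate buffer (pH 6.0). […] Percentage of positive staining quantified.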

[12] = test system: Mus musculus; assay: Induction of LC3 accumulation in BALB/c mouse xenografted with human MDA-MB-231 cells at 100 mg/kg, ig administered once a day for 24 days by Western blot analysis; assay type: functional, organism-based
Procedure, shortened: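 Tumor tissues excised from MCF-7 or MDA-MB-231 xenograft mice were lysed and analysed by western blot for BRD4, c-Myc, LC3 and cleaved caspase-3.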

[13] = species: Homo sapiens; assay: Increase in p53 interaction with AMPK in human MCF7 cells at 1.5 uM by co-immunoprecipitation assay; assay type: cell-based; procedure, shortened: as §3
[14] = biological target: T1, Bromodomain-containing protein 4; assay: Inhibition of BRD4 in human MCF7 cells assessed as downregulation of c-Myc expression at 1.5 uM measured up to 36 hrs by Western blot analysis; assay type: cell-based; procedure, shortened: as §1
[15] = biological target: T1, Bromodomain-containing protein 4; assay: Inhibition of BRD4 in human MDA-MB-231 cells assessed as downregulation of AKT phosphorylation at thr308 at 3 uM measured up to 36 hrs by Western blot analysis; assay type: cell-based; procedure, shortened: as §1
[16] = test system: MCF7; assay: Antitumor activity against CM-Dil-labeled human MCF7 cells implanted in transgenic zebrafish embryos assessed as tumor growth inhibition at 12.5 to 50 uM dosed via sterile dechlorinated tap water and measured on fifth day after implantation by fluorescence assay; assay type: functional, organism-based
[17] = biological target: Bromodomain-containing protein 3 (Homo sapiens, UniProt Q15059); assay: Inhibition of recombinant human N-terminal GST-tagged BRD3 bromodomain-2 (306 to 417 residues) expressed in Escherichia coli expression system after 120 mins by TR-FRET assay; procedure, shortened: as §2
[18] = biological target: AMP-activated protein kinase, AMPK (Homo sapiens) (UniProt P54646+O43741+P54619+Q9UGJ0+Q9Y478+Q13131+Q9UGI9); assay: Inhibition of AMPK (unknown origin) at 1 to 10^6 nM using MBP as substrate after 60 mins in presence of ATP by ADO-Glo assay
[19] = test system: Mus musculus; assay: Toxicity in BALB/c mouse xenografted with human MDA-MB-231 cells assessed as effect on body weight at 25 to 100 mg/kg, ig administered once a day for […] measured every 3 days; assay type: organism-based; details: in vivo, po
Procedure, shortened: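 Female BALB/c nude mice (6-8 weeks, 20-22 g) with subcutaneous MCF-7 or MDA-MB-231 xenografts (5×10^6 cells). At 100 mm3, given 25, 50 or 100 mg/kg intragastrically once daily, or vehicle, for 24 or 27 days. Body weight recorded every 3 days. MCF-7 n=7, MDA-MB-231 n=6 per group.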

Sequence of Bromodomain-containing protein 2 (P25440 whole entry, the tested form may be a part): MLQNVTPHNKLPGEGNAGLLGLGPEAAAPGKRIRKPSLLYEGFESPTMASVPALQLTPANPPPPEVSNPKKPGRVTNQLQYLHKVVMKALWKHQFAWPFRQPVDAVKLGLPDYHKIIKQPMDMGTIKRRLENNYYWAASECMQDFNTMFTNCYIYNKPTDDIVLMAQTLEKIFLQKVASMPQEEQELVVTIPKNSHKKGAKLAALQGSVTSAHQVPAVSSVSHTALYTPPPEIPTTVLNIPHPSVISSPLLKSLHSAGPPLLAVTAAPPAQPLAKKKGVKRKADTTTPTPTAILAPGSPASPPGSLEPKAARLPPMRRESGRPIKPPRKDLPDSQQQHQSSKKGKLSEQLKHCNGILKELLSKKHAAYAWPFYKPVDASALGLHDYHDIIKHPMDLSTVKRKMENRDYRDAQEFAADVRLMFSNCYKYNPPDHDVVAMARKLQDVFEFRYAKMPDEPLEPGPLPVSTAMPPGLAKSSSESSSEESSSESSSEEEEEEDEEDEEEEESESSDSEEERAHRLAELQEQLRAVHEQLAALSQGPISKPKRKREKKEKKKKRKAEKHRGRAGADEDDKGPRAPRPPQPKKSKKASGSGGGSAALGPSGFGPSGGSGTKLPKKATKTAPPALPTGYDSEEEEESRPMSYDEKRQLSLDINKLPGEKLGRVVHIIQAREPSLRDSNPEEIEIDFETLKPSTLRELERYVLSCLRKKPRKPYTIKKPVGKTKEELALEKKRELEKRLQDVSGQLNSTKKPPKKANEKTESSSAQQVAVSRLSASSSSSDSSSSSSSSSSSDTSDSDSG
Sequence of Bromodomain-containing protein 3 (Q15059 whole entry, the tested form may be a part): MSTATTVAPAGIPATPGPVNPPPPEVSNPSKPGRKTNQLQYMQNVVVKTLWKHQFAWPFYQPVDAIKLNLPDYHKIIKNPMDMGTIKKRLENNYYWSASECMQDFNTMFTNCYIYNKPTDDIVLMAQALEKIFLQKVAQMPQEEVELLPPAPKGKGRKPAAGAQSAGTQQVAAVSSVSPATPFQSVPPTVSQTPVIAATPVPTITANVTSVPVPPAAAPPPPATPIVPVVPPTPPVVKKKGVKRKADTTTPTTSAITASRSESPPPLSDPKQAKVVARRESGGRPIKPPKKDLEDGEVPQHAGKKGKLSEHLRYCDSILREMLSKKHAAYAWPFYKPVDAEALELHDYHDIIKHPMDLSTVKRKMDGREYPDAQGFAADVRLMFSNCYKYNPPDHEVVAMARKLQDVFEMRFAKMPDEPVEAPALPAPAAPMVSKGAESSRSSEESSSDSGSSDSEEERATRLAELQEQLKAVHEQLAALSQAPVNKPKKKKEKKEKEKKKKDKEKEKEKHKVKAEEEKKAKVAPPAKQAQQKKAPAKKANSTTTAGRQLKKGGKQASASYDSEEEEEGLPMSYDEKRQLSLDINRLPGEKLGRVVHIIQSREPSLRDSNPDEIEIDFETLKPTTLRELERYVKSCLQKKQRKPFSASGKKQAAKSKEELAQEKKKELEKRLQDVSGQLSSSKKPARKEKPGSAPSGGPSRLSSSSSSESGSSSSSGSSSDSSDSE

Cc1cc(-c2nc3sc4c(c3c(=O)[nH]2)CCN(C)C4)cc(C)c1O
> 100 µM: IC50 [5] | IC50 [17]
0.43 µM: IC50 [8]
Non-Toxic: Activity [19]
inactive: Activity [6] | inhibition [18]
active: inhibition [1] | Activity [2] | Activity [3] | inhibition [4] | inhibition [7] | Activity [9] | inhibition [10] | Activity [11] | Activity [12] | Activity [13] | inhibition [14] | inhibition [15] | TGI [16]
